Data taken from ChEMBL document CHEMBL4819008, “Design, synthesis, and evaluation of "dual-site"-binding diarylpyrimidines targeting both NNIBP and the NNRTI adjacent site of the HIV-1 reverse transcriptase” (Eur J Med Chem, 2021).

Key:
[1] = system: Human immunodeficiency virus 1; test: Antiviral activity against wild type HIV1 NL4-3 infected in human TZM-bl cells assessed as reduction in viral infection measured after 1 day by luciferase reporter gene assay based luminiscence assay; assay type: functional, organism-based; conditions: Human immunodeficiency virus 1, NL4-3, TZM-bl, 24 h
Procedure, shortened: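 TZM-bl cells got a single-round infection with 800 TCID50 of NL4-3 at various compound concentrations, top concentration 100 ng/mL. Luminescence was read 1 day post-infection. EC50 is the concentration giving a 50% decrease in luciferase RLU versus control wells, determined in at least triplicate.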

[2] = Cytotoxicity against human TZM-bl cells assessed as reduction in cell viability measured after 1 day by CytoTox-Glo assay; assay type: cell-based
Procedure, shortened: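 TZM-bl cells were cultured 1 day with various compound concentrations, in parallel with the antiviral assay, top concentration 100 ng/mL. Viable cells were measured by CytoTox-Glo. CC50 is the concentration causing a 50% reduction in cell viability.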

[3] = Selectivity index, ratio of CC50 for human TZM-bl cells to EC50 for wild type HIV1 NL4-3 infected in human TZM-bl cells; assay type: toxicity, cell-based; conditions: read-out: Ratio CC50/EC50
Procedure, shortened: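 Selectivity index is CC50/EC50, with both values from the TZM-bl assays: NL4-3 single-round luciferase infection and CytoTox-Glo viability, each over 1 day.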

[4] = Cytotoxicity against human MT4 cells assessed as reduction in cell viability measured after 5 days by MTT assay; assay type: cell-based; conditions: time 5 day
Procedure, shortened: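 Mock-infected MT-4 cells (6 × 10^5 cells/mL) were run in parallel with the infected wells, under serial 5-fold compound dilutions in triplicate. MTT viability was read after 5 days and the median OD of three wells used. CC50 is the concentration that reduced OD540 of the mock-infected cells by 50%.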

[5] = Selectivity index, ratio of CC50 for human MT4 cells to EC50 for wild type HIV-1 3B infected in human MT4 cells; assay type: toxicity, cell-based; conditions: read-out: Ratio CC50/EC50
[6] = system: Human immunodeficiency virus 1; test: Antiviral activity against HIV-1 harboring reverse transcriptase L100I mutant infected in human MT4 cells assessed as inhibition of virus induced cytopathic effect measured after 5 days by MTT assay; assay type: functional, organism-based; conditions: Human immunodeficiency virus 1, MT4, 120 h
Procedure, shortened: (§1)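 MT-4 cells, exponentially growing, resuspended at 6 × 10^5 cells/mL and infected with the mutant HIV-1 stock at 100–300 CCID50. Compounds were added as 5-fold serial dilutions, in triplicate wells, alongside mock-infected wells. After 5 days, viability was read by MTT reduction at 540 and 690 nm using the median OD of three wells. EC50 is the concentration giving 50% protection from viral cytopathogenicity.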

[7] = system: Human immunodeficiency virus 1; test: Antiviral activity against HIV-1 harboring reverse transcriptase K103N mutant infected in human MT4 cells assessed as inhibition of virus induced cytopathic effect measured after 5 days by MTT assay; assay type: functional, organism-based; conditions: Human immunodeficiency virus 1, MT4, 120 h; procedure, shortened: as §1
[8] = system: Human immunodeficiency virus 1; test: Antiviral activity against HIV-1 harboring reverse transcriptase Y181C mutant infected in human MT4 cells assessed as inhibition of virus induced cytopathic effect measured after 5 days by MTT assay; assay type: functional, organism-based; conditions: Human immunodeficiency virus 1, MT4, 120 h; procedure, shortened: as §1
[9] = system: Human immunodeficiency virus 1; test: Antiviral activity against HIV-1 harboring reverse transcriptase Y188L mutant infected in human MT4 cells assessed as inhibition of virus induced cytopathic effect measured after 5 days by MTT assay; assay type: functional, organism-based; conditions: Human immunodeficiency virus 1, MT4, 120 h; procedure, shortened: as §1
[10] = system: Human immunodeficiency virus 1; test: Antiviral activity against HIV-1 harboring reverse transcriptase E138K mutant infected in human MT4 cells assessed as inhibition of virus induced cytopathic effect measured after 5 days by MTT assay; assay type: functional, organism-based; conditions: Human immunodeficiency virus 1, MT4, 120 h; procedure, shortened: as §1
[11] = system: Human immunodeficiency virus 1; test: Antiviral activity against HIV-1 harboring reverse transcriptase F227L/V106A mutant infected in human MT4 cells assessed as inhibition of virus induced cytopathic effect measured after 5 days by MTT assay; assay type: functional, organism-based; conditions: Human immunodeficiency virus 1, MT4, 120 h; procedure, shortened: as §1
[12] = system: Human immunodeficiency virus 1; test: Antiviral activity against HIV-1 harboring reverse transcriptase RES056 mutant infected in human MT4 cells assessed as inhibition of virus induced cytopathic effect measured after 5 days by MTT assay; assay type: functional, organism-based; conditions: Human immunodeficiency virus 1, MT4, 120 h; procedure, shortened: as §1
[13] = system: Human immunodeficiency virus 1; test: Antiviral activity against wild type HIV-1 3B infected in human MT4 cells assessed as inhibition of virus-induced cytopathic effect measured after 5 days by MTT assay; assay type: functional, organism-based; conditions: Human immunodeficiency virus 1, 3B, MT4, 120 h
Procedure, shortened: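 MT-4 cells at 6 × 10^5 cells/mL were infected with virus stock at 100–300 CCID50 in the presence of serial 5-fold compound dilutions, in triplicate wells. Viability was read by MTT reduction 5 days after infection, with absorbance at 540 and 690 nm and the median OD of three wells used. EC50 is the concentration giving 50% protection from viral cytopathicity.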

[14] = Antiviral activity against HIV-2 ROD infected in human MT4 cells assessed as protection against virus-induced cytopathic effect measured after 5 days by MTT assay; conditions: Human immunodeficiency virus 2, ISOLATE ROD, MT4, 120 h

Cc1ccnc2c1NC(=O)c1cccnc1N2C1CC1 [NEVIRAPINE]
EC50 [1]: 281 nM
CC50 at 24 h [2]: > 15000 nM
selectivity ratio [3]: > 53
CC50 at 120 h [4]: > 9500 nM
selectivity ratio [5]: > 113
EC50 [6]: 373 nM
EC50 [7]: 1470 nM
EC50 [8]: 2320 nM
EC50 [9]: 3390 nM
EC50 [10]: 72.8 nM
EC50 [11]: 2730 nM
EC50 [12]: 6750 nM

Cc1cc(C#N)cc(C)c1Oc1nc(Nc2ccc(C#N)cc2)ncc1/C=C/C(=O)NCCN1CCN(S(C)(=O)=O)CC1
EC50 [1]: 4.16 nM
CC50 at 24 h [2]: > 166 nM
selectivity ratio [3]: > 40
EC50 [13]: 6.1 nM
CC50 at 120 h [4]: 5900 nM
selectivity ratio [5]: 955
EC50 [6]: 78.6 nM
EC50 [7]: 8.7 nM
EC50 [8]: 48.6 nM
EC50 [9]: 101 nM
EC50 [10]: 20.9 nM
EC50 [11]: 251 nM
EC50 [12]: 808 nM
EC50 [14]: > 5860 nM

Cc1cc(C#N)cc(C)c1Oc1nc(Nc2ccc(C#N)cc2)nc(N)c1Br [ETRAVIRINE]
EC50 [1]: 1.45 nM
CC50 at 24 h [2]: > 229 nM
CC50 at 120 h [4]: > 4600 nM
EC50 [6]: 10.2 nM
EC50 [7]: 2.3 nM
EC50 [9]: 15.5 nM
EC50 [11]: 8.2 nM
EC50 [12]: 60.2 nM

Cc1cn([C@H]2C[C@H](N=[N+]=[N-])[C@@H](CO)O2)c(=O)[nH]c1=O [ZIDOVUDINE]
EC50 [1]: 7.5 nM
CC50 at 24 h [2]: > 6300 nM
selectivity ratio [3]: > 1000
EC50 [13]: 18.3 nM
CC50 at 120 h [4]: > 7500 nM
selectivity ratio [5]: > 410
EC50 [6]: 7 nM
EC50 [7]: 12.6 nM
EC50 [8]: 8.7 nM
EC50 [9]: 9.9 nM
EC50 [10]: 14.5 nM
EC50 [11]: 4.7 nM
EC50 [12]: 20.1 nM

O=C1Nc2ccc(Cl)cc2[C@@](C#CC2CC2)(C(F)(F)F)O1 [EFAVIRENZ]
EC50 [1]: 5.2 nM
CC50 at 24 h [2]: > 6300 nM
selectivity ratio [3]: > 1210
EC50 [13]: 2.5 nM
CC50 at 120 h [4]: > 6300 nM
selectivity ratio [5]: > 2570
EC50 [6]: 30.8 nM
EC50 [7]: 63.7 nM
EC50 [8]: 5.2 nM
EC50 [9]: 148 nM
EC50 [10]: 5.7 nM
EC50 [11]: 169 nM
EC50 [12]: 273 nM

Cc1cc(C#N)cc(C)c1Oc1nc(Nc2ccc(C#N)cc2)ncc1/C=C/C(=O)NCCOCCO
EC50 [1]: 4.81 nM
CC50 at 24 h [2]: > 200 nM
selectivity ratio [3]: > 42
EC50 [13]: 27.1 nM
CC50 at 120 h [4]: 61800 nM
selectivity ratio [5]: 2280
EC50 [6]: 227 nM
EC50 [7]: 50.3 nM
EC50 [8]: 197 nM
EC50 [9]: 146 nM
EC50 [10]: 47.1 nM
EC50 [11]: 318 nM
EC50 [12]: 1050 nM
EC50 [14]: > 61800 nM

Cc1cc(C#N)cc(C)c1Oc1nc(Nc2ccc(C#N)cc2)ncc1/C=C/C(=O)NCCN1CCOCC1
EC50 [1]: 3.44 nM
CC50 at 24 h [2]: > 190 nM
selectivity ratio [3]: > 56
EC50 [13]: 8.5 nM
CC50 at 120 h [4]: 22400 nM
selectivity ratio [5]: 2630
EC50 [6]: 263 nM
EC50 [7]: 18.5 nM
EC50 [8]: 108 nM
EC50 [9]: 123 nM
EC50 [10]: 21.8 nM
EC50 [11]: 462 nM
EC50 [12]: 1750 nM
EC50 [14]: > 22400 nM

Cc1cc(C#N)cc(C)c1Oc1nc(Nc2ccc(C#N)cc2)ncc1/C=C/C(=O)NCCCN1CCOCC1
EC50 [1]: 3.53 nM
CC50 at 24 h [2]: > 186 nM
selectivity ratio [3]: > 53
EC50 [13]: 10.5 nM
CC50 at 120 h [4]: 23000 nM
selectivity ratio [5]: 2200
EC50 [6]: 254 nM
EC50 [7]: 22 nM
EC50 [8]: 124 nM
EC50 [9]: 212 nM
EC50 [10]: 22.6 nM
EC50 [11]: 443 nM
EC50 [12]: 1210 nM
EC50 [14]: > 23000 nM
